Experimental data: ChEMBL document CHEMBL1153504, “Short-acting 5-(trifluoromethyl)pyrido[4,3-d]pyrimidin-4(3H)-one derivatives as orally-active calcium-sensing receptor antagonists” (Bioorg Med Chem Lett, 2009)
Blank lines part the entries; values can stand above or below the compound they belong to. The source made the active and inactive calls. No cut-off for these calls is given here.

Tests used:
[1] = Antagonist activity at human calcium receptor expressed in HEK293 cells assessed as inhibition of extracellular calcium-induced release of intracellular calcium strores into cytosol by FLIPR assay; format: functional, cell-based
[2] = Plasma clearance in Sprague-Dawley rat at 1 mg/kg, iv; format: ADME, organism-based; set-up: dose 1 mg/kg, route intravenous
In short: (§1)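 Male Sprague-Dawley rats, n = 2–5. iv dosing in glycerol formal containing 2% DMSO; po dosing as a spray dried dispersion. Plasma compound levels followed for PK parameters.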

[3] = (§2) Volume of distribution at steady state in Sprague-Dawley rat at 1 mg/kg, iv; format: ADME, organism-based; set-up: dose 1 mg/kg, route intravenous; conditions: Sprague-Dawley, in vivo, read-out: Vdss; in short: as §1
[4] = (§3) Terminal half life in Sprague-Dawley rat at 1 mg/kg, iv; format: ADME, organism-based; set-up: dose 1 mg/kg, route intravenous; conditions: Sprague-Dawley, in vivo, read-out: beta t1/2 (converted); in short: as §1
[5] = AUC in Sprague-Dawley rat at 1 mg/kg, iv; format: ADME, organism-based; set-up: dose 1 mg/kg, route intravenous; conditions: plasma; in short: as §1
[6] = Cmax in Sprague-Dawley rat at 1 mg/kg, iv; format: ADME, organism-based; set-up: dose 1 mg/kg, route intravenous; conditions: in vivo; in short: as §1
[7] = Cmax in Sprague-Dawley rat at 10 mg/kg, po; format: ADME, organism-based; set-up: dose 10 mg/kg, route oral; conditions: in vivo; in short: as §1
[8] = Tmax in Sprague-Dawley rat at 1 mg/kg, iv; format: ADME, organism-based; set-up: dose 1 mg/kg, route intravenous; conditions: in vivo; in short: as §1
[9] = system: Rattus norvegicus; test: Induction of bone formation in Sprague-Dawley rat assessed as stimulation of PTH level in plasma at 1 mg/kg, iv after 2 mins by ELISA; format: functional
In short: (§4)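 Male Sprague-Dawley rats, n = 5/6, given a single iv or po dose. Plasma PTH 1-84 measured by an ELISA specific for full-length rat PTH 1-84. Earliest sampling at ~2 min; comparison against baseline in vehicle-treated animals.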

[10] = system: Rattus norvegicus; test: Induction of bone formation in Sprague-Dawley rat assessed as stimulation of PTH level in plasma at 1 mg/kg, iv after 2 mins relative by ELISA to basal level; format: functional; in short: as §4
[11] = system: Rattus norvegicus; test: Induction of bone formation in Sprague-Dawley rat assessed as stimulation of PTH level in plasma at dose 10 mg/kg, po by ELISA; format: functional; in short: as §4
[12] = system: Rattus norvegicus; test: Induction of bone formation in Sprague-Dawley rat assessed as transient stimulation of PTH level in plasma at dose 10 mg/kg, po on day 1 by ELISA; format: functional, organism-based; set-up: dose 10 mg/kg
[13] = system: Rattus norvegicus; test: Induction of bone formation in Sprague-Dawley rat assessed as transient stimulation of PTH level in plasma at dose 10 mg/kg, po administered for 5 days measured on day 5 by ELISA; format: functional, organism-based; set-up: dose 10 mg/kg
[14] = system: Rattus norvegicus; test: Induction of bone formation in Sprague-Dawley rat assessed as sustained elevation of PTH level in plasma at dose 10 mg/kg, po administered for 5 days measured on day 5 by ELISA; format: functional, organism-based; set-up: dose 10 mg/kg
[15] = molecular target: Voltage-gated inwardly rectifying potassium channel KCNH2 (Homo sapiens, UniProt Q12809); test: Inhibition of human ERG
[16] = Half life in human; format: ADME, organism-based; conditions: in vivo
[17] = species on record: Rattus norvegicus; test: Ratio of AUC for 1-aminobenzotriazole led P450 inactivator pretreated Sprague-Dawley rat to AUC for normal Sprague-Dawley rat; format: ADME, organism-based; conditions: in vivo
[18] = Plasma clearance in 1-aminobenzotriazole led P450 inactivator pretreated Sprague-Dawley rat at 1 mg/kg, iv; format: ADME, organism-based; set-up: dose 1 mg/kg, route intravenous
[19] = species on record: Rattus norvegicus; test: Ratio of half life for 1-aminobenzotriazole led P450 inactivator pretreated Sprague-Dawley rat to half life for normal Sprague-Dawley rat; format: ADME, organism-based; conditions: in vivo
[20] = system: Rattus norvegicus; test: as §2; format: ADME, organism-based; set-up: dose 1 mg/kg, route intravenous; conditions: in vivo; in short: as §1
[21] = system: Rattus norvegicus; test: as §3; format: ADME, organism-based; set-up: dose 1 mg/kg, route intravenous; conditions: in vivo; in short: as §1

Sequence of Voltage-gated inwardly rectifying potassium channel KCNH2 (Q12809 whole entry): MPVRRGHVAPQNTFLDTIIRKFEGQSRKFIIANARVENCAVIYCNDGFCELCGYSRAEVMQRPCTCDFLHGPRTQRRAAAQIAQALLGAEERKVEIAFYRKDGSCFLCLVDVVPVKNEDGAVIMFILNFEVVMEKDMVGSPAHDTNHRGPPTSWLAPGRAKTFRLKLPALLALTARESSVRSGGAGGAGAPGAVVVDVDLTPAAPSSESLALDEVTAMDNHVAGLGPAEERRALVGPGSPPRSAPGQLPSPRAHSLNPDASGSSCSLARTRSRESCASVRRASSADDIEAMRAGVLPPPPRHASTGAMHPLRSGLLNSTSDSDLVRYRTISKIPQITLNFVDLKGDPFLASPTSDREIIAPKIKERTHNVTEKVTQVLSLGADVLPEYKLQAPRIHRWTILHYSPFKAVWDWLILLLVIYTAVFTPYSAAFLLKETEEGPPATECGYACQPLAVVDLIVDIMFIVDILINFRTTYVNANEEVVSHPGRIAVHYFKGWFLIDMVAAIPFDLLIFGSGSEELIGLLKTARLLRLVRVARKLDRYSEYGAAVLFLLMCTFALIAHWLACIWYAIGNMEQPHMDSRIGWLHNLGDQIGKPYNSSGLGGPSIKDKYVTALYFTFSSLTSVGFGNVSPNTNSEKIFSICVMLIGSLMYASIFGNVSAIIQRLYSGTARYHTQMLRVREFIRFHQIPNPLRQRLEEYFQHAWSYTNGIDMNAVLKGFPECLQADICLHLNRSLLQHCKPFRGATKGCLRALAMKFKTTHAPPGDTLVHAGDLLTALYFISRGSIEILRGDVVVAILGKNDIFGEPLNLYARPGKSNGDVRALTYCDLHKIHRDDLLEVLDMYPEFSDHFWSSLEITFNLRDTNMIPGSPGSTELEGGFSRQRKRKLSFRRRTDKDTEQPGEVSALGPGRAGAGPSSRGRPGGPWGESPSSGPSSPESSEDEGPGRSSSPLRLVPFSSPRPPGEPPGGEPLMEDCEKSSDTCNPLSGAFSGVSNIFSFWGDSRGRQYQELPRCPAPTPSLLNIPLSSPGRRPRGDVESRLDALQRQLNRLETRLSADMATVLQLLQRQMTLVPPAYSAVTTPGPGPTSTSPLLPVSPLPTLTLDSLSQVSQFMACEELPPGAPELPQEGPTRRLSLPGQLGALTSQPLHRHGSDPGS

IC50 [1]: 76 nM
Compound: COc1ccccc1CCn1c(-c2ncccc2O)nc2ccnc(C(F)(F)F)c2c1=O

IC50 [1]: 1070 nM
Compound: O=c1c2c(C(F)(F)F)nccc2nc(-c2ccccc2Cl)n1CCc1ccccc1

IC50 [1]: 106 nM
Compound: O=c1c2c(Cl)nccc2nc(-c2ccccc2O)n1CCc1ccccc1

IC50 [1]: 610 nM
Compound: O=c1c2c(C(F)(F)F)nccc2nc(-c2cccc(F)c2O)n1CCc1ccccc1

IC50 [1]: 36 nM
clearance [2]: 35.9 mL/min/kg
Vd [3]: 3.2 L/kg
half-life [4]: 37.2 min
AUC [5]: 490 ng·h/mL
Compound: O=c1c2c(C(F)(F)F)nccc2nc(-c2ncccc2O)n1CCC1CCCCC1

IC50 [1]: 656 nM
Compound: O=c1c2c(C(F)(F)F)nccc2nc(-c2cscn2)n1CCc1ccccc1

IC50 [1]: 435 nM
Compound: O=c1c2c(OC3CCC3)nccc2nc(-c2ccccc2O)n1CCc1ccccc1

IC50 [1]: 50 nM
Compound: O=c1c2c(C(F)(F)F)nccc2nc(-c2ccccc2O)n1CCc1ccccc1

IC50 [1]: 8 nM
Cmax [6]: 133 ng/mL
Cmax [7]: 165 ng/mL
Tmax [8]: 18 min
clearance [2]: 46.5 mL/min/kg
Vd [3]: 8.6 L/kg
half-life [4]: 234 min
AUC [5]: 364 ng·h/mL
Compound: C[C@H](Cc1ccc(F)c(F)c1)n1c(-c2ncccc2O)nc2ccnc(C(F)(F)F)c2c1=O
Activity [9]: 1303 pg/mL
fold change (FC) [10]: 10
Activity [11]: 599 pg/mL
Activity [12]: Active
Activity [13]: Active
Activity [14]: inactive

half-life [16]: 480 min
Compound: CC(C)(Cc1ccc2ccccc2c1)NC[C@@H](O)COc1cccc(Cl)c1C#N
Activity [15]: Active

IC50 [1]: 25 nM
clearance [2]: 31.6 mL/min/kg
Vd [3]: 3.6 L/kg
half-life [4]: 91.8 min
AUC [5]: 528 ng·h/mL
Compound: C[C@H](Cc1ccccc1)n1c(-c2cccc(F)c2O)nc2ccnc(C(F)(F)F)c2c1=O

IC50 [1]: 2990 nM
Compound: Cc1nccc2nc(-c3ccccc3O)n(CCc3ccccc3)c(=O)c12

IC50 [1]: 151 nM
Compound: O=c1c2c(C(F)(F)F)nccc2nc(-c2ncccc2O)n1CCc1ccccc1F

IC50 [1]: 5320 nM
Compound: O=c1c2c(N3CCCC3)nccc2nc(-c2ccccc2O)n1CCc1ccccc1

IC50 [1]: 41 nM
Cmax [6]: 125 ng/mL
Cmax [7]: 350 ng/mL
Tmax [8]: 30 min
clearance [2]: 32.2 mL/min/kg
Vd [3]: 1.4 L/kg
half-life [4]: 36 min
Ratio [17]: 4
AUC [5]: 518 ng·h/mL
clearance [18]: 7.8 mL/min/kg
Ratio [19]: 7
Compound: C[C@H](Cc1ccccc1)n1c(-c2ccccc2O)nc2ccnc(C(F)(F)F)c2c1=O
Activity [9]: 921 pg/mL
Activity [11]: 620 pg/mL
Activity [12]: Active
Activity [13]: Active
Activity [14]: inactive

IC50 [1]: 132 nM
Compound: O=c1c2c(C(F)(F)F)nccc2nc(-c2ccccc2O)n1CCc1ccccc1F

IC50 [1]: 19 nM
Compound: CC(=O)Nc1cccnc1-c1nc2ccnc(C(F)(F)F)c2c(=O)n1[C@H](C)Cc1ccccc1

IC50 [1]: 226 nM
Compound: Cc1cccnc1-c1nc2ccnc(C(F)(F)F)c2c(=O)n1[C@H](C)Cc1ccccc1

IC50 [1]: 22 nM
Compound: C[C@H](Cc1ccccc1)n1c(-c2ncccc2O)nc2ccnc(C(F)(F)F)c2c1=O

IC50 [1]: 64 nM
Cmax [6]: 100 ng/mL
Cmax [7]: 450 ng/mL
Tmax [8]: 78 min
Vdss [20]: 2.9 L/kg
beta t1/2 [21]: 48 min
AUC [5]: 1200 ng·h/mL
Compound: C[C@H](Cc1ccccc1)n1c(-c2ncccc2C(F)(F)F)nc2ccnc(C(F)(F)F)c2c1=O

IC50 [1]: 158 nM
Compound: C[C@@H](Cc1ccccc1)n1c(-c2ccccc2O)nc2ccnc(C(F)(F)F)c2c1=O

IC50 [1]: 152 nM
Compound: C[C@H](Cc1ccccc1)n1c(-c2ccccc2Cl)nc2ccnc(C(F)(F)F)c2c1=O

IC50 [1]: 216 nM
Compound: C[C@H](Cc1ccccc1)n1c(-c2cscn2)nc2ccnc(C(F)(F)F)c2c1=O

IC50 [1]: 224 nM
Compound: CC(C)Oc1nccc2nc(-c3ccccc3O)n(CCc3ccccc3)c(=O)c12

IC50 [1]: 79 nM
Vdss [20]: 6 L/kg
beta t1/2 [21]: 57 min
AUC [5]: 810 ng·h/mL
Compound: C[C@H](Cc1ccccc1)n1c(-c2ncccc2Cl)nc2ccnc(C(F)(F)F)c2c1=O
